Reference: ChEMBL document CHEMBL4014271, “Trimeric and Tetrameric A-Type Procyanidins from Peanut Skins” (2017)
Active and inactive are the calls of the source. The rule behind the calls is not given here.

Key:
Assay type in all cases: functional
RAW264.7 [1] = assay: Anti-inflammatory activity in mouse RAW264.7 cells assessed as inhibition of LPS-induced TNFalpha secretion at 50 ug/ml preincubated for 1 hr followed by LPS stimulation for 23 hrs by ELISA relative to control
How it was run: (§1)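 RAW264.7 murine macrophages were grown in DMEM with 10% FBS at 37 °C in 5% CO2 and seeded at 5 × 10^5 to 80−90% confluence. Procyanidins in sterile water were added at 10, 50 or 100 μg/mL for 1 h. LPS (E. coli 0111:B4, 1 μg/mL) followed for 23 h. TNF-α in the collected medium was measured by ELISA and reported as % inhibition of LPS-dependent secretion.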

RAW264.7 [2] = assay: Anti-inflammatory activity in mouse RAW264.7 cells assessed as inhibition of LPS-induced TNFalpha secretion at 100 ug/ml preincubated for 1 hr followed by LPS stimulation for 23 hrs by ELISA relative to control; how it was run: as §1
RAW264.7 [3] = assay: Anti-inflammatory activity in mouse RAW264.7 cells assessed as inhibition of LPS-induced TNFalpha secretion at 10 ug/ml preincubated for 1 hr followed by LPS stimulation for 23 hrs by ELISA relative to control; how it was run: as §1

Row | SMILES | inhibition at 50 µg/mL (RAW264.7 [1]) | inhibition at 100 µg/mL (RAW264.7 [2]) | inhibition at 10 µg/mL (RAW264.7 [3]) | inhibition (RAW264.7 [2])
1 | Oc1cc(O)c2c(c1)O[C@@]1(c3ccc(O)c(O)c3)Oc3cc(O)c4c(c3[C@@H]2[C@H]1O)O[C@@]1(c2ccc(O)c(O)c2)Oc2cc(O)c3c(c2[C@@H]4[C@H]1O)O[C@H](c1ccc(O)c(O)c1)[C@@H](O)C3 | 78.8% | 100% | 6.28% | –
2 | Oc1cc(O)c2c(c1)O[C@@]1(c3ccc(O)c(O)c3)Oc3cc(O)c4c(c3[C@@H]2[C@H]1O)O[C@H](c1ccc(O)c(O)c1)[C@H](O)[C@H]4c1c(O)cc2c(c1O)[C@@H]1c3c(cc(O)c4c3O[C@H](c3ccc(O)c(O)c3)[C@@H](O)C4)O[C@](c3ccc(O)c(O)c3)(O2)[C@@H]1O | 71.2% | 98.6% | 4.26% | –
3 | Oc1cc(O)c2c(c1)O[C@@]1(c3ccc(O)c(O)c3)Oc3cc(O)c4c(c3[C@@H]2[C@H]1O)O[C@H](c1ccc(O)c(O)c1)[C@@H](O)C4 | – | – | – | inactive
4 | Oc1cc(O)c2c(c1)O[C@H](c1ccc(O)c(O)c1)[C@H](O)[C@H]2c1c(O)cc2c(c1O)[C@@H]1c3c(cc(O)c4c3O[C@H](c3ccc(O)c(O)c3)[C@@H](O)C4)O[C@](c3ccc(O)c(O)c3)(O2)[C@@H]1O | 89.7% | 100% | 0% | –
5 | Oc1cc(O)c2c(c1)O[C@@H](c1ccc(O)c(O)c1)[C@@H](O)[C@H]2c1c(O)cc(O)c2c1O[C@@]1(c3ccc(O)c(O)c3)Oc3cc(O)c4c(c3[C@@H]2[C@H]1O)O[C@H](c1ccc(O)c(O)c1)[C@@H](O)C4 | – | – | – | inactive
6 | Oc1cc(O)c2c(c1)O[C@@]1(c3ccc(O)c(O)c3)Oc3cc(O)c4c(c3[C@@H]2[C@H]1O)O[C@H](c1ccc(O)c(O)c1)[C@H](O)[C@H]4c1c(O)cc2c(c1O)C[C@H](O)[C@@H](c1ccc(O)c(O)c1)O2 | 99.4% | 100% | 28.6% | –
7 | Oc1cc(O)c2c(c1)O[C@@]1(c3ccc(O)c(O)c3)Oc3cc(O)c4c(c3[C@@H]2[C@H]1O)O[C@H](c1ccc(O)c(O)c1)[C@H](O)[C@H]4c1c(O)cc2c(c1O)[C@@H]1c3c(cc(O)c4c3O[C@H](c3ccc(O)c(O)c3)[C@H](O)C4)O[C@](c3ccc(O)c(O)c3)(O2)[C@@H]1O | 100% | 100% | 82.2% | –
